The target of experiment [1] is MAP/microtubule affinity-regulating kinase 3 (Homo sapiens) (UniProt P27448). Briefly: Binding affinity to recombinant MARK3 (unknown origin) assessed as change in melting temperature at 10 uM by DSF assay. In short, it runs like this: (§1)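 Differential scanning fluorimetry on an in-house panel of 90 recombinant kinases. Stabilization is read as the shift in melting temperature (ΔTm) relative to ligand-free protein. Staurosporine served as the positive control, and binding was also compared against its ΔTm.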
Chain of MAP/microtubule affinity-regulating kinase 3 (Homo sapiens) (P27448 whole entry, looked up): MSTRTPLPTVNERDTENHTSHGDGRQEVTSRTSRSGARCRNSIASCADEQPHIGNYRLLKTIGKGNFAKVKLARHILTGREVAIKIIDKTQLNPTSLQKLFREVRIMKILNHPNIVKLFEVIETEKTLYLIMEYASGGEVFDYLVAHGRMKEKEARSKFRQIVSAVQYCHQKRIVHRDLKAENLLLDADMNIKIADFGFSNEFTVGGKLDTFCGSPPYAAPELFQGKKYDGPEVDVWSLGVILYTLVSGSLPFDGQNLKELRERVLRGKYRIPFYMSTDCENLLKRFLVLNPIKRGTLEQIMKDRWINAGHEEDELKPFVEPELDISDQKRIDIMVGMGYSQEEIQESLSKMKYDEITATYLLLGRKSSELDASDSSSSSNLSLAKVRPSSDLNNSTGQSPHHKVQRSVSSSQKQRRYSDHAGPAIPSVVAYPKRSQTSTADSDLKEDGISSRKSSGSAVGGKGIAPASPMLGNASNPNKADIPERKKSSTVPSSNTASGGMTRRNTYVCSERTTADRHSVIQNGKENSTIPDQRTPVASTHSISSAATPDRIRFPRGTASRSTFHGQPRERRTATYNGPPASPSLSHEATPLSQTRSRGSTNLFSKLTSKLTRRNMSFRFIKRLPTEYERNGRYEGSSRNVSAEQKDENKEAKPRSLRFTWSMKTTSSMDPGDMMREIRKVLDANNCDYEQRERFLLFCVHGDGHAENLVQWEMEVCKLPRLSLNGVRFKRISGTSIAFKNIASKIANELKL
Background: Differential scanning fluorimetry follows unfolding on heating by fluorescence.

Experiment [2] deals with Cyclin-dependent kinase 2 (Homo sapiens) (UniProt P24941). The experiment in a line: Binding affinity to recombinant CDK2 (unknown origin) assessed as change in melting temperature at 10 uM by DSF assay. In short, it runs like this: as §1
The target of experiment [3] is Vascular endothelial growth factor receptor 1 (Homo sapiens) (UniProt P17948). The experiment in a line: Inhibition of recombinant FLT1 (unknown origin) at 10 uM by DSF assay relative to staurosporine. In outline:
as §1

The target in experiment [4] is T1, MAP/microtubule affinity-regulating kinase 4 (Homo sapiens) (UniProt Q96L34).
T1 sequence (whole entry): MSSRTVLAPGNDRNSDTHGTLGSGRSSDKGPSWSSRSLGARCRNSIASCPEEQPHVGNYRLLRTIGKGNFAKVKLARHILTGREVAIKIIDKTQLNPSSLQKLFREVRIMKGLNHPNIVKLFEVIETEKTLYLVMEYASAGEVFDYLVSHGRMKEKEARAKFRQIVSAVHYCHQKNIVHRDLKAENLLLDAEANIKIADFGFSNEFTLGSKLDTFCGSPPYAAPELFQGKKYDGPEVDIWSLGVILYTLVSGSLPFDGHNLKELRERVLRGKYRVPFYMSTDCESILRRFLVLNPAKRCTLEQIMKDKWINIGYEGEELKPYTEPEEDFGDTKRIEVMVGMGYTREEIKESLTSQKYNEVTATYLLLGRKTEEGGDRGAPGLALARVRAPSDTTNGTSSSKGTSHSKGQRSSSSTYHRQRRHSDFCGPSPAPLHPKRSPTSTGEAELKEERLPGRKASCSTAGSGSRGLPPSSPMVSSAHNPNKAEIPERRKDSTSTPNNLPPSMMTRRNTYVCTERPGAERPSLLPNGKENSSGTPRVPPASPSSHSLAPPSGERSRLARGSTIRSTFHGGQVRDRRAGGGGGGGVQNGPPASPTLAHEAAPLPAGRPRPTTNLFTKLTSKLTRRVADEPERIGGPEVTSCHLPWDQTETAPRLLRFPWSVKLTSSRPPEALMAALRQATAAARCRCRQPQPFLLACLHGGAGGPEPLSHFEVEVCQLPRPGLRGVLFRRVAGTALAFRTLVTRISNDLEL
The experiment in a line: Inhibition of recombinant MARK4 (unknown origin) at 10 uM by DSF assay relative to staurosporine. In outline:
as §1

Experiment [5] deals with T2, Mitogen-activated protein kinase 15 (Homo sapiens) (UniProt Q8TD08).
T2 sequence (whole entry): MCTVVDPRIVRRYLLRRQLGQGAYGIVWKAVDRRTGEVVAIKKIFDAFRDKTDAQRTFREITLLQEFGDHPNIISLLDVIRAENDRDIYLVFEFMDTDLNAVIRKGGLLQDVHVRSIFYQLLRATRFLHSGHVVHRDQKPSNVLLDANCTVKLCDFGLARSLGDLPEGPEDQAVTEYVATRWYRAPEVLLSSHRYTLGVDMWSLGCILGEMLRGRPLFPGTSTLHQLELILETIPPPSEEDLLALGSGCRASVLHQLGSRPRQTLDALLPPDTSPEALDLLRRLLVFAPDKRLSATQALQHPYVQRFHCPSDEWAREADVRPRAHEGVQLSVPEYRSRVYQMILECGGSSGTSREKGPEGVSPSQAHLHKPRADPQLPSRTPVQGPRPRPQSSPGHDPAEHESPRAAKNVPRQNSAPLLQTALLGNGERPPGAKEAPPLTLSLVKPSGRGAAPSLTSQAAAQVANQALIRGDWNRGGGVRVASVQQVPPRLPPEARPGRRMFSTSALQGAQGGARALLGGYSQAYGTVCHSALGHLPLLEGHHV
Briefly: Inhibition of recombinant MAPK15 (unknown origin) at 10 uM by DSF assay relative to staurosporine. In outline:
as §1

Experiment [6] has as its target T3, Serine/threonine-protein kinase 4 (Homo sapiens) (UniProt Q13043).
T3 sequence (whole entry): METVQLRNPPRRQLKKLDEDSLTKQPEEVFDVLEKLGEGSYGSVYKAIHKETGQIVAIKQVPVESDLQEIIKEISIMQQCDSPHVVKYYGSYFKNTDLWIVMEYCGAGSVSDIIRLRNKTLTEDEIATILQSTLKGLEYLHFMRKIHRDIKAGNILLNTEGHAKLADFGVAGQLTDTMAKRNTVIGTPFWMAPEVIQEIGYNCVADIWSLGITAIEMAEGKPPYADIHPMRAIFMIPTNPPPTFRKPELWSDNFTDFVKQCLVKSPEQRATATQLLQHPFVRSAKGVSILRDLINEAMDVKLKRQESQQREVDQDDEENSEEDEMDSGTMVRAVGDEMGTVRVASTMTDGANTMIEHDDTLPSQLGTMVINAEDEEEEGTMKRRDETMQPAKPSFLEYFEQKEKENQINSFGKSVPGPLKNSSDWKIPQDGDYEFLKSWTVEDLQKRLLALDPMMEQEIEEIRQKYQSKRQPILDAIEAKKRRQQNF
Briefly: Inhibition of recombinant STK4 (unknown origin) at 10 uM by DSF assay relative to staurosporine. In outline:
as §1

The target in experiment [7] is Glycogen synthase kinase-3 alpha (Homo sapiens, UniProt P49840). The experiment in a line: Inhibition of GSK3A (unknown origin) assessed as residual activity at 1 uM by Kinomescan assay relative to staurosporine.
Chain of Glycogen synthase kinase-3 alpha (P49840 2-483 limits assumed): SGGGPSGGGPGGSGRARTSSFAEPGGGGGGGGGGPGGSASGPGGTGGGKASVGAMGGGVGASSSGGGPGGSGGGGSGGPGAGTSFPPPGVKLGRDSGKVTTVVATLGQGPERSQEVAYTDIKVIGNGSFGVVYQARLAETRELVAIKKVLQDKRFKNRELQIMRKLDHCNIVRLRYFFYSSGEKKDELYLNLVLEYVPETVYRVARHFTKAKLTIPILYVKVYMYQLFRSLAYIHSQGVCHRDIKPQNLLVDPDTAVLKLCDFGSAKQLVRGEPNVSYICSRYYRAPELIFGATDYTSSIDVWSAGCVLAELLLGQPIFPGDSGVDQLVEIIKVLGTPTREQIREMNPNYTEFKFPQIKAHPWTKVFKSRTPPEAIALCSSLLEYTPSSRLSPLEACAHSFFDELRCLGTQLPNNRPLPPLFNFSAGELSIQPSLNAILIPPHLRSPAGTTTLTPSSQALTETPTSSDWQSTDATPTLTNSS

The ΔTm is the change in melting temperature against a reference sample. A word on the inhibition: it is the change of the read-out against control, counted positive when it falls.

Chain of Vascular endothelial growth factor receptor 1 (Homo sapiens) (P17948 whole entry): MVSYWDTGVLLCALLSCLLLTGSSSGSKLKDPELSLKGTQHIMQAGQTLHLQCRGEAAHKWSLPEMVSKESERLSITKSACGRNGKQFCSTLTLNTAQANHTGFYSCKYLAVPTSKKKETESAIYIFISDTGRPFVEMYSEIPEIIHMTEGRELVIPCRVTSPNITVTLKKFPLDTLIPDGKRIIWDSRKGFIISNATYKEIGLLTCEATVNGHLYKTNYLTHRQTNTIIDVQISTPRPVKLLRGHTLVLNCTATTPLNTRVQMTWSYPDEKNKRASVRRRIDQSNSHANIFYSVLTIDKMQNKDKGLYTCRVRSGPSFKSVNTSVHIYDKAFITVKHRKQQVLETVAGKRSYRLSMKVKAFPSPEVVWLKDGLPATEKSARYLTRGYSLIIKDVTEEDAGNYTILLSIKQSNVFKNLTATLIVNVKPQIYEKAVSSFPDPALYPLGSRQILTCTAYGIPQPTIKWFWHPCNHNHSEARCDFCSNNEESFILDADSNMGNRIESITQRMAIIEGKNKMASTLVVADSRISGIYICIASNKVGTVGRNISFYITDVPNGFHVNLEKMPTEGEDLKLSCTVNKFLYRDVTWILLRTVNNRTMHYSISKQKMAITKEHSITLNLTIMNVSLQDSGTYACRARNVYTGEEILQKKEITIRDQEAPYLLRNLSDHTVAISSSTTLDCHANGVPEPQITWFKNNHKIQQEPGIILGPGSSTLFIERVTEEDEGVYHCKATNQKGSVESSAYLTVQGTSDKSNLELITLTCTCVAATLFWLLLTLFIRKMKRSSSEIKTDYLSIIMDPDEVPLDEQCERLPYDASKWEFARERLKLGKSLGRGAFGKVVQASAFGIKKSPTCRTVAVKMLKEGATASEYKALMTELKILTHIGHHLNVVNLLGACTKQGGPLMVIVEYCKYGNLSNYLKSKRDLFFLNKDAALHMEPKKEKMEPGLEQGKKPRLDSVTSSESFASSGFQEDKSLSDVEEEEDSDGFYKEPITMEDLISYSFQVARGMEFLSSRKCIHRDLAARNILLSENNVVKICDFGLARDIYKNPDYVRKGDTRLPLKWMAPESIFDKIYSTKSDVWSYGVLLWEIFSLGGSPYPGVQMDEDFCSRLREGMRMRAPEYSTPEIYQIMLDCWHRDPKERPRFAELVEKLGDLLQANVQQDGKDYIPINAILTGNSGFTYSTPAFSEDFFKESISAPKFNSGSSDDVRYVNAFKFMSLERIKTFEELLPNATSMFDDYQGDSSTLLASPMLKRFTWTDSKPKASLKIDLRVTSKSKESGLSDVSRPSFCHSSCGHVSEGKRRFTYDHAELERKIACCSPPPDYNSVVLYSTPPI

In the case of `O=C1NCCc2ccc(cc2)Nc2nccc(n2)Nc2cc1[nH]n2`, the shift in melting temperature (ΔTm) in experiment [1] was found to be 3.9 °C; in experiment [2], 3.3 °C. The inhibition turned out to be 36% in experiment [3], 23% in experiment [4], 26% in experiment [5] and 22% in experiment [6]. Besides, the Activity in experiment [7] was 16%.

(Values after ChEMBL document CHEMBL5247671, “Design and Synthesis of Pyrazole-Based Macrocyclic Kinase Inhibitors Targeting BMPR2” (ACS Med Chem Lett, 2023).)
